For eleven compounds, IC50 results are on record in ChEMBL document CHEMBL4190207, “Lignans from the Roots of Taxus wallichiana and Their α-Glucosidase Inhibitory Activities” (J Nat Prod, 2017).

A short description of this assay: Inhibition of Saccharomyces cerevisiae alpha-glucosidase using p-nitrophenyl-alpha-D-glucopyranoside as substrate after 30 mins. In a few lines:
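Reaction started by adding 3 mM p-nitrophenyl-α-D-glucopyranoside and 0.2 U/mL α-glucosidase (both stock concentrations) in 0.01 M phosphate buffer, pH 7.0, to the sample solution. Incubated at 37 °C for 30 min, then stopped with 0.1 M Na2CO3. Activity read as absorbance at 401 nm. IC50 is the concentration giving 50% inhibition of enzyme activity. Acarbose was the positive control.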

The structures appear in SMILES notation. pIC50: −log10 of the molar value.

`COc1cc2c(cc1O)C1c3cc(O)c(O)cc3C(=O)C(C2)C1CO` (stereo unspecified) showed a pIC50 of 3.87. The value for `COc1cc(C[C@H]2C(=O)OC[C@@H]2C(=O)c2ccc(O)c(OC)c2)ccc1O` was 4.10. As for `COc1cc([C@H]2c3cc(O)c(OC)cc3C[C@H]3[C@H](OC)OC[C@H]23)ccc1O`, the negative logarithm of the IC50 (pIC50) is 4.45. The value for `COc1cc(C[C@H]2[C@@H](OC)OC[C@@H]2[C@H](OC)c2ccc(O)c(OC)c2)ccc1O` was 3.88; that for `COc1cc([C@H]2c3cc(O)c(OC)cc3C[C@H]3[C@@H](OC)OC[C@H]23)ccc1O` was 4.41. The value for `COc1cc2c(cc1O)C1c3cc(OC)c(O)cc3C(=O)C(C2)C1CO` (stereo unspecified) was 4.28; that for `COc1cc([C@@H](OC)[C@@H]2CO[C@H](c3ccc(O)c(OC)c3)[C@@H]2CO)ccc1O` (relative stereo) was 3.77; that for `COc1cc([C@H]2OC[C@@H]([C@@H](OC)c3ccc(O)c(OC)c3)[C@H]2CO)ccc1O` (relative stereo) was 4.37. The value for `C[C@H]1O[C@H](O[C@H]2[C@H](O)[C@@H](O)[C@@H](O[C@H]3[C@H](O)[C@@H](O)C(O)O[C@@H]3CO)O[C@@H]2CO)[C@H](O)[C@@H](O)[C@@H]1N[C@H]1C=C(CO)[C@@H](O)[C@H](O)[C@H]1O` (stereo partly specified) [ACARBOSE] was 3.67. As for `COc1cc([C@H]2c3cc(O)c(OC)cc3C[C@H]3C(=O)OC[C@H]23)ccc1O` [ALPHA-CONIDENDRIN], the pIC50 is 3.71. Compound `COc1cc(C[C@H]2COC(=O)[C@@H]2Cc2ccc(O)c(OC)c2)ccc1O` [MATAIRESINOL] had a negative logarithm of the IC50 (pIC50) of 3.76.
